Laboratory results published in ChEMBL document CHEMBL5252546, “Salutaxel, a Conjugate of Docetaxel and a Muramyl Dipeptide (MDP) Analogue, Acts as Multifunctional Prodrug That Inhibits Tumor Growth and Metastasis” (J Med Chem, 2018).
Values belong to the molecule of their own block, whether it stands above or below them. Active and inactive are the calls of the source. The rule behind the calls is not given here.

How the values were obtained:
[1] = MRT in mouse plasma implanted with mouse 4T1 cells at 5.7 mg/kg,iv measured upto 72 hrs; format: ADME, organism-based
[2] = Toxicity in BALB/c mouse xenografted with human NCI-H1975 cells assessed as side effects at 5.7 mg/kg,iv administrated once per week for 3 weeks; format: organism-based; conditions: in vivo, 504 h
Summary of the method: (§1)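 Nude BALB/c nu/nu mice received subcutaneous human tumour cells into the right flank. Dosing started at mean tumour volume of 100–120 mm3, iv once weekly for 3 weeks; the taxane arm was an equimolar control. Body weight and overt side effects were monitored. Mean ± SEM, n = 8.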

[3] = Drug concentration in plasma of Beagle dog at 1.14 mg/kg,iv measured upto 24 hrs; format: ADME, organism-based, Canis lupus familiaris; conditions: in vivo
Summary of the method: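 Taxane given as a single intravenous dose: 2.28 mg/kg to rats by injection and 1.14 mg/kg to Beagle dogs by infusion. Plasma concentrations were then measured.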

[4] = Toxicity in BALB/c mouse xenografted with human HCT-116 cells assessed as body weight loss at 5.7 mg/kg,iv administrated once per week for 3 weeks; format: organism-based; conditions: in vivo, 504 h; summary of the method: as §1
[5] = Toxicity in BALB/c mouse xenografted with human A549/Taxol cells assessed as side effects at 5.7 mg/kg,iv administrated once per week for 3 weeks; format: organism-based, A549/TR; conditions: in vivo, 504 h; summary of the method: as §1
4T1 [6] = assay: Antitumor activity against mouse 4T1 cells implanted in BALB/c mouse assessed as decrease in tumor MMP9 expression level at 5.7 mg/kg,iv administrated once per week for 4 weeks in presence of MDA-205 by western blot assay; format: functional, organism-based
Summary of the method: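 Tumour-bearing BALB/c mice (4T1 cells into mammary fat pad) given iv saline vehicle or test agents once weekly for 4 weeks. Tumours excised and probed by western blot for MMP9, MMP2 and NOD1, β-actin as loading control. Bands averaged over five mice per group; representative of two independent experiments.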

4T1 [7] = assay: Antitumor activity against mouse 4T1 cells implanted in BALB/c mouse assessed as decrease in neutrophil in peripheral blood at 11.4 mg/kg,iv administrated qd for 2 days by blood smear staining microscopic analysis; format: functional, organism-based; conditions: time 2.0 day
Summary of the method: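 On day 19 after 4T1 implantation, mice were randomized into five groups and given iv vehicle or test article, plus ip C12-iE-DAP (50 μg/mouse) and MDP (100 μg/mouse), once daily for 2 days. Mice were killed 6 h later. Peripheral blood neutrophils/leukocytes were counted on stained blood smears at 1000×.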

[8] = Drug concentration in rat brain assessed as docetaxel concentration at 4 mg/kg,iv measured after 24 hrs; format: ADME, organism-based; conditions: in vivo
Summary of the method: (§2)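 Rats received 4 mg/kg iv. Parent drug and released docetaxel were assayed in tissues and plasma from the first sampling at 0.25 h to 24 h. The lower limit of quantitation was 200 ng/g.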

[9] = Prodrug conversion in mouse tumor implanted with mouse 4T1 cells assessed as Tmax of docetaxel at 4 mg/kg,iv measured upto 72 hrs; format: ADME, organism-based, Neoplasm; conditions: in vivo
[10] = Drug distribution in rat spleen at 4 mg/kg,iv measured by 0.25 hrs; format: ADME, organism-based; conditions: in vivo; summary of the method: as §2
[11] = Volume of distribution at steady state in female Beagle dog at 4 mg/kg,iv measured upto 24 hrs; format: ADME, organism-based, Canis lupus familiaris; conditions: in vivo, read-out: Vdss
[12] = Volume of distribution at steady state in female rat at 8 mg/kg,iv measured upto 24 hrs; format: ADME, organism-based; conditions: in vivo, read-out: Vdss
[13] = Volume of distribution at steady state in rat at 4 mg/kg,iv measured upto 24 hrs; format: ADME, organism-based; conditions: in vivo, read-out: Vdss
[14] = Clearance in male Beagle dog at 2 mg/kg,iv measured upto 24 hrs; format: ADME, organism-based, Canis lupus familiaris; conditions: in vivo
Summary of the method: (§3)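 Beagle dogs were given a single iv infusion at 1, 2 or 4 mg/kg. Plasma parent drug and released docetaxel were followed over time. Cmax, Tmax, AUC, MRT, t1/2, CL and Vss were reported by sex and for all dogs combined.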

[15] = Half life in female Beagle dog at 2 mg/kg,iv measured upto 24 hrs; format: ADME, organism-based, Canis lupus familiaris; conditions: in vivo
[16] = Half life in female rat at 4 mg/kg,iv measured upto 24 hrs; format: ADME, organism-based; conditions: in vivo
[17] = Half life in male rat at 2 mg/kg,iv measured upto 24 hrs; format: ADME, organism-based; conditions: in vivo
[18] = MRT (0 to infinity) in male rat at 4 mg/kg,iv measured upto 24 hrs; format: ADME, organism-based; conditions: in vivo
[19] = AUC (0-infinity) in Beagle dog at 1 mg/kg,iv measured upto 24 hrs; format: ADME, organism-based, Canis lupus familiaris; design: dose 1 mg/kg, time < 24 hrs, route iv; conditions: in vivo
Summary of the method: (§4)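 Single iv dose: rats 2, 4 or 8 mg/kg by intravenous injection; Beagle dogs 1, 2 or 4 mg/kg by intravenous infusion. Plasma concentration–time data were analysed by sex and pooled. Reported parameters: Cmax, Tmax, AUC0−t, AUC0−∞, MRT0−∞, t1/2, CL, Vss, given as mean ± SD.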

[20] = AUC (0-infinity) in female rat at 8 mg/kg,iv measured upto 24 hrs; format: ADME, organism-based; design: dose 8 mg/kg, time < 24 hrs, route iv; conditions: in vivo; summary of the method: as §4
[21] = AUC (0-t) in male Beagle dog at 4 mg/kg,iv measured upto 24 hrs; format: ADME, organism-based, Canis lupus familiaris; design: dose 4 mg/kg, time < 24 hrs, route iv; conditions: in vivo; summary of the method: as §4
[22] = AUC (0-t) in female Beagle dog at 1 mg/kg,iv measured upto 24 hrs; format: ADME, organism-based, Canis lupus familiaris; design: dose 1 mg/kg, time < 24 hrs, route iv; conditions: in vivo; summary of the method: as §4
[23] = Tmax in Beagle dog at 1 mg/kg,iv measured upto 24 hrs; format: ADME, organism-based, Canis lupus familiaris; conditions: in vivo
[24] = Tmax in female Beagle dog at 2 mg/kg,iv measured upto 24 hrs; format: ADME, organism-based, Canis lupus familiaris; conditions: in vivo
[25] = Cmax in female Beagle dog at 2 mg/kg,iv measured upto 24 hrs; format: ADME, organism-based, Canis lupus familiaris; design: dose 2 mg/kg, time < 24 hrs, route iv; conditions: in vivo; summary of the method: as §3
MDA-MB-231 = assay: Antitumor activity against human MDA-MB-231 cells xenografted with BALB/c mouse assessed as inhibition of tumor growth at 10 mg/kg,iv administrated once per week for 3 weeks; format: functional, organism-based
Summary of the method: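 BALB/c nu/nu mice given subcutaneous human tumour cells in the right flank; dosing began at about 100–120 mm3 mean volume; iv once weekly for 3 weeks, with equimolar parent drug as positive control; tumour volume and weight measured; n = 8, mean ± SEM, ANOVA and Student's t test.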

[26] = Toxicity in Beagle dog assessed as effect on electrocardiogram index at 1 to 4 mg/kg,iv; format: organism-based, Canis lupus familiaris; conditions: in vivo, dose 1-4 mg/kg
[27] = Toxicity in Beagle dog assessed as decrease in body temperature at 1 to 4 mg/kg,iv; format: organism-based, Canis lupus familiaris; conditions: in vivo, dose 1-4 mg/kg
[28] = Drug metabolism in dog hepatocytes assessed as MDA-205 metabolite formation at 20 uM incubated for 180 mins; format: ADME, cell-based, Canis lupus familiaris, Hepatocyte; conditions: 3 h
[29] = Stability in mouse hepatocyte assessed as compound remaining at 3 uM incubated upto 120 mins; format: ADME, cell-based; conditions: hepatocytes, 2 h
A549 = assay: Antiproliferative activity against human A549 cells assessed inhibition of cell growth incubated for 72 hrs by SRB assay; format: functional, cell-based; conditions: A549, 72 h
4T1 [30] = assay: Antitumor activity against mouse 4T1 cells implanted in BALB/c mouse assessed as decrease in spleen MMP2 expression level at 5 to 20 mg/kg,iv administrated once per week for 4 weeks by western blot assay; format: functional, organism-based; conditions: dose 5-20 mg/kg
Summary of the method: (§5)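 4T1 fat-pad model in BALB/c mice, iv once weekly for 4 weeks; MMP9, MMP2 and NOD1 in spleen, lung and tumour by western blot, β-actin loading control; bands averaged over five mice per group, representative of two independent experiments.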

4T1 [31] = assay: Antitumor activity against mouse 4T1 cells implanted in BALB/c mouse assessed as decrease in lung MMP9 expression level at 5 to 20 mg/kg,iv administrated once per week for 4 weeks by western blot assay; format: functional, organism-based; conditions: dose 5-20 mg/kg; summary of the method: as §5
4T1 [32] = assay: Antitumor activity against mouse 4T1 cells implanted in BALB/c mouse assessed as increase in lung NOD1 expression level at 5 to 20 mg/kg,iv administrated once per week for 4 weeks by western blot assay; format: functional, organism-based; conditions: dose 5-20 mg/kg; summary of the method: as §5

MRT [1]: 137 min
Drug uptake [3]: 0.8%
Structure (SMILES): CC(=O)O[C@@]12CO[C@@H]1C[C@H](O)[C@@]1(C)C(=O)[C@H](O)C3=C(C)[C@@H](OC(=O)[C@H](O)[C@@H](NC(=O)OC(C)(C)C)c4ccccc4)C[C@@](O)([C@@H](OC(=O)c4ccccc4)[C@H]21)C3(C)C [DOCETAXEL ANHYDROUS]
Activity [2]: Non-Toxic
Activity [4]: Non-Toxic
Activity [5]: Non-Toxic
Activity (4T1 [6]): inactive
Activity (4T1 [7]): Active

Structure (SMILES): CC(=O)O[C@@]12CO[C@@H]1C[C@H](O)[C@@]1(C)C(=O)[C@H](O)C3=C(C)[C@@H](OC(=O)[C@H](OC(=O)CCC(=O)NCCCC[C@H](NC(=O)CC[C@@H](NC(=O)[C@H](C)NC(=O)/C=C/c4ccc(F)cc4Cl)C(N)=O)C(=O)O)[C@@H](NC(=O)OC(C)(C)C)c4ccccc4)C[C@@](O)([C@@H](OC(=O)c4ccccc4)[C@H]21)C3(C)C
Drug uptake [8]: Not Active
Tmax [9]: 30 min
Drug uptake [10]: Active
Vd [11]: 0.087 L/kg
Vd [12]: 0.095 L/kg
Vd [13]: 0.076 L/kg
clearance [14]: 7.13 mL/min/kg
half-life [15]: 30.9 min
half-life [16]: 10.4 min
half-life [17]: 9 min
MRT inf [18]: 22.5 min
AUC(0-inf) [19]: 1640 ng·h/mL
AUC(0-inf) [20]: 39400 ng·h/mL
AUC(0-t) at 24 h [21]: 15200 ng·h/mL
AUC(0-t) at 24 h [22]: 1590 ng·h/mL
Tmax [23]: 30 min
Tmax [24]: 30 min
Cmax [25]: 14700 ng/mL
inhibition (MDA-MB-231): Active
Activity [26]: Non-Toxic
Activity [27]: Toxic
Drug metabolism [28]: Metabolite_Detected
Stability [29]: Stable
IC50 (A549): 16.3 nM
Activity (4T1 [30]): inactive
Activity (4T1 [31]): Active
Activity (4T1 [32]): Active
